From ChEMBL document CHEMBL1126323, “Inhibitors of protein kinase C. 2. Substituted bisindolylmaleimides with improved potency and selectivity” (J Med Chem, 1992)

What was measured:
[1] = Inhibition of protein kinase A (PKA) in bovine heart
Procedure, shortened: (§1)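 Kinase assay on PKA isolated from bovine heart, run by a method described earlier. Each data point was done in triplicate. IC50 values are the mean of at least two independent assays.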

[2] = molecular target: Protein kinase C (PKC); experiment: Inhibition of protein kinase C (PKC) in rat brain; type: tissue-based
Procedure, shortened: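 PKC from rat brain was assayed by a method described earlier. Each data point was done in triplicate. IC50 is the mean of at least two independent determinations.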

[3] = Inhibition of c-AMP dependent protein kinase A (PKA) in bovine heart; procedure, shortened: as §1

| IC50 [1] [µM] | IC50 [2] [µM] | IC50 [3] [µM] | Compound |
| --- | --- | --- | --- |
| – | 0.13 | 14.2 | Cn1cc(C2=C(c3cn(CCCO)c4ccccc34)C(=O)NC2=O)c2ccccc21 |
| – | 0.076 | 10.4 | Cn1cc(C2=C(c3cn(CCCCCN)c4ccccc34)C(=O)NC2=O)c2ccccc21 |
| – | 0.064 | 8.9 | Cn1cc(C2=C(c3cn(CCN)c4ccccc34)C(=O)NC2=O)c2ccccc21 |
| – | 0.34 | 22.1 | Cn1cc(C2=C(c3cn(CCO)c4ccccc34)C(=O)NC2=O)c2ccccc21 |
| – | 0.055 | 9.3 | Cn1cc(C2=C(c3cn(CCCCN)c4ccccc34)C(=O)NC2=O)c2ccccc21 |
| – | 0.035 | 11.9 | CNCCCn1cc(C2=C(c3cn(C)c4ccccc34)C(=O)NC2=O)c2ccccc21 |
| 12.1 | 0.041 | – | Cn1cc(C2=C(c3cn(CCSC(=N)N)c4ccccc34)C(=O)NC2=O)c2ccccc21 |
| – | 0.075 | 5.2 | Cn1cc(C2=C(c3cn(CCCN)c4ccccc34)C(=O)NC2=O)c2ccccc21 |

The remaining lines, values behind:

| Compound | IC50 [1] [µM] | IC50 [2] [µM] | IC50 [3] [µM] |
| --- | --- | --- | --- |
| Cn1cc(C2=C(c3cn(CCCCSC(=N)N)c4ccccc34)C(=O)NC2=O)c2ccccc21 | 2.7 | 0.028 | – |
| Cn1cc(C2=C(c3cn(CCCCCO)c4ccccc34)C(=O)NC2=O)c2ccccc21 | – | 0.28 | 21.3 |
| Cn1cc(C2=C(c3cn(CCCCCSC(=N)N)c4ccccc34)C(=O)NC2=O)c2ccccc21 | 4.6 | 0.047 | – |
| Cn1cc(C2=C(c3cn(CCCCO)c4ccccc34)C(=O)NC2=O)c2ccccc21 | – | 0.17 | 18.4 |
| Cn1cc(C2=C(c3cn(CCC/N=C(\N)N[N+](=O)[O-])c4ccccc34)C(=O)NC2=O)c2ccccc21 | 4.9 | 0.026 | – |
| Cn1cc(C2=C(c3cn(CCCN=C(N)N)c4ccccc34)C(=O)NC2=O)c2ccccc21 | – | 0.019 | 2.9 |
| Cn1cc(C2=C(c3cn(CCCSC(=N)N)c4ccccc34)C(=O)NC2=O)c2ccccc21 [BISINDOLYLMALEIMIDE IX] | 0.9 | 0.01 | – |
| Cn1cc(C2=C(c3cn(CCC[N+](C)(C)C)c4ccccc34)C(=O)NC2=O)c2ccccc21 | – | 0.093 | 64.5 |
| Cn1cc(C2=C(c3cn(CCCCC(=N)N)c4ccccc34)C(=O)NC2=O)c2ccccc21 | – | 0.031 | 7.4 |
| CN(C)CCCn1cc(C2=C(c3cn(C)c4ccccc34)C(=O)NC2=O)c2ccccc21 | – | 0.045 | 25.6 |
